Converted amounts (≈) assume the structure as drawn.
What was measured:
[1] = Inhibition of DprE1 in Mycobacterium tuberculosis
[2] = tested on: Mycobacterium tuberculosis; test: Antimycobacterial activity against Mycobacterium tuberculosis H37Rv assessed as reduction in bacterial cell growth by resazurin reduction method; format: functional
[3] = tested on: Pseudomonas putida; test: Antibacterial activity against Pseudomonas putida; format: functional
[4] = molecular target: Cytochrome P450 3A4 (Homo sapiens, UniProt P08684); test: Inhibition of CYP3A4 (unknown origin); format: ADME
[5] = tested on: Rhodococcus; test: Antibacterial activity against Rhodococcus sps; format: functional
[6] = Protein binding in human plasma assessed as free fraction; format: ADME, cell-free
[7] = Tmax in BALB/c mouse infected with Mycobacterium tuberculosis H37Rv at 30 mg/kg, po administered for 4 weeks starting from day 28 post infection; format: ADME, organism-based; conditions: in vivo
Method in brief: (§1)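 Male BALB/c mice with chronic TB, aerosol-infected, given 10 or 30 mg/kg orally in multiple doses over a 4-week course that began 28 days post-infection. Plasma concentration–time profiles were taken from infected animals. PK parameters are reported as mean ± SD, n = 3.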

[8] = tested on: Nocardia farcinica; test: Antibacterial activity against Nocardia farcinica; format: functional
[9] = molecular target: Cytochrome P450 2C9 (Homo sapiens, UniProt P11712); test: Inhibition of CYP2C9 (unknown origin); format: ADME
[10] = tested on: Escherichia coli; test: Antibacterial activity against Escherichia coli; format: functional
[11] = Toxicity in BALB/c mouse infected with Mycobacterium tuberculosis H37Rv assessed as gross pathology at 10 to 30 mg/kg, po administered for 4 weeks starting from day 28 infection; format: organism-based; conditions: in vivo, 672 h
Method in brief: (§2)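 Infected BALB/c mice received repeated oral dosing for 4 weeks in the chronic efficacy study. Adverse events were assessed as body weight loss, organ weight loss and gross pathology.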

[12] = tested on: Mycolicibacterium smegmatis; test: Antimycobacterial activity against Mycobacterium smegmatis mc2 155 assessed as reduction in bacterial cell growth by resazurin reduction method; format: functional
[13] = tested on: Proteus vulgaris; test: Antibacterial activity against Proteus vulgaris; format: functional
[14] = Lipophilicity, logD of compound; format: physicochemical; conditions: octanol/water
[15] = AUC (0 to infinity) in BALB/c mouse infected with Mycobacterium tuberculosis H37Rv at 10 mg/kg, po administered for 4 weeks starting from day 28 post infection; format: ADME, organism-based; parameters: dose 10 mg/kg, time infinity, route oral; conditions: in vivo; method in brief: as §1
[16] = Cmax in BALB/c mouse infected with Mycobacterium tuberculosis H37Rv at 30 mg/kg, po administered for 4 weeks starting from day 28 post infection; format: ADME, organism-based; parameters: dose 30 mg/kg, route oral; conditions: in vivo; method in brief: as §1
[17] = Half life in BALB/c mouse infected with Mycobacterium tuberculosis H37Rv at 10 mg/kg, po administered for 4 weeks starting from day 28 post infection; format: ADME, organism-based; conditions: in vivo; method in brief: as §1
[18] = tested on: Staphylococcus aureus; test: Antibacterial activity against Staphylococcus aureus; format: functional
[19] = Permeability across apical to basolateral side in human Caco2 cells; format: ADME, cell-based; conditions: Caco-2, read-out: permeability
[20] = tested on: Pseudomonas aeruginosa; test: Antibacterial activity against Pseudomonas aeruginosa; format: functional
[21] = tested on: Corynebacterium glutamicum; test: Antibacterial activity against Corynebacterium glutamicum; format: functional
[22] = tested on: Bacillus subtilis; test: Antibacterial activity against Bacillus subtilis; format: functional
[23] = tested on: Mycobacterium tuberculosis; test: Antimycobacterial activity against Mycobacterium tuberculosis H37Rv infected in BALB/c mouse assessed as reduction in bacterial burden in mouse spleen at 30 mg/kg, po administered for 4 weeks starting from day 28 post infection; format: functional
Method in brief: (§3)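 Chronic TB model in BALB/c mice infected by the aerosol route. Oral treatment began 28 days post-infection and ran 4 weeks. Bacterial burden was read as log10 CFU in lungs and spleen.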

[24] = Cmax in BALB/c mouse infected with Mycobacterium tuberculosis H37Rv at 10 mg/kg, po administered for 4 weeks starting from day 28 post infection; format: ADME, organism-based; parameters: dose 10 mg/kg, route oral; conditions: in vivo; method in brief: as §1
[25] = tested on: Mycobacterium tuberculosis; test: Bactericidal activity against Mycobacterium tuberculosis infected in human THP1 cells assessed as reduction in colony forming unit at antimycobacterial MIC incubated for 7 days; format: functional
[26] = tested on: Mycobacterium tuberculosis; test: Antimycobacterial activity against Mycobacterium tuberculosis H37Rv infected in BALB/c mouse assessed as reduction in bacterial burden in mouse lung at 30 mg/kg, po administered for 4 weeks starting from day 28 post infection; format: functional; method in brief: as §3
[27] = Tmax in mouse at MIC in presence of CYP pan inhibitor 1-aminobenzotriazole; format: ADME; conditions: in vivo
[28] = tested on: Corynebacterium pseudodiphtheriticum; test: Antibacterial activity against Corynebacterium pseudodiphtheria; format: functional
[29] = molecular target: Cytochrome P450 2C19 (Homo sapiens, UniProt P33261); test: Inhibition of CYP2C19 (unknown origin); format: ADME
[30] = tested on: Prescottella equi; test: Antibacterial activity against Rhodococcus equi; format: functional; conditions: Rhodococcus (subgen. Prescottella) equi
[31] = Oral bioavailability in rat; format: ADME, organism-based; conditions: in vivo
[32] = Permeability across basolateral to apical side in human Caco2 cells; format: ADME, cell-based; conditions: Caco-2, read-out: permeability
[33] = AUC (0 to infinity) in BALB/c mouse infected with Mycobacterium tuberculosis H37Rv at 30 mg/kg, po administered for 4 weeks starting from day 28 post infection; format: ADME, organism-based; parameters: dose 30 mg/kg, route oral, time infinity; conditions: in vivo; method in brief: as §1
[34] = tested on: Listeria monocytogenes; test: Antibacterial activity against Listeria monocytogenes; format: functional
[35] = Clearance in rat; format: ADME; conditions: in vivo
[36] = molecular target: Voltage-gated inwardly rectifying potassium channel KCNH2 (Homo sapiens, UniProt Q12809); test: Inhibition of human ERG
[37] = molecular target: Cytochrome P450 2D6 (Homo sapiens, UniProt P10635); test: Inhibition of CYP2D6 (unknown origin); format: ADME
[38] = molecular target: Cytochrome P450 1A2 (Homo sapiens, UniProt P05177); test: Inhibition of CYP1A2 (unknown origin); format: ADME
[39] = tested on: Mycobacterium tuberculosis; test: Bactericidal activity against Mycobacterium tuberculosis; format: functional
[40] = Half life in BALB/c mouse infected with Mycobacterium tuberculosis H37Rv at 30 mg/kg, po administered for 4 weeks starting from day 28 post infection; format: ADME, organism-based; conditions: in vivo; method in brief: as §1
[41] = Aqueous solubility of DMSO-dried solid compounds; format: physicochemical; conditions: buffer
[42] = Toxicity in BALB/c mouse infected with Mycobacterium tuberculosis H37Rv assessed as body weight loss at 10 to 30 mg/kg, po administered for 4 weeks starting from day 28 infection; format: organism-based; conditions: in vivo, 672 h; method in brief: as §2
[43] = Tmax in BALB/c mouse infected with Mycobacterium tuberculosis H37Rv at 10 mg/kg, po administered for 4 weeks starting from day 28 post infection; format: ADME, organism-based; conditions: in vivo; method in brief: as §1
[44] = Toxicity in BALB/c mouse infected with Mycobacterium tuberculosis H37Rv assessed as organ weight loss at 10 to 30 mg/kg, po administered for 4 weeks starting from day 28 infection; format: organism-based; conditions: in vivo, 672 h; method in brief: as §2
[45] = tested on: Mycobacterium tuberculosis; test: Bactericidal activity against Mycobacterium tuberculosis infected in mouse assessed as reduction in colony forming unit at 1 to 2 times of antimycobacterial MIC incubated for 10 days; format: functional
[46] = tested on: Enterococcus faecalis; test: Antibacterial activity against Enterococcus faecalis; format: functional
[47] = tested on: Corynebacterium pseudotuberculosis; test: Antibacterial activity against Corynebacterium pseudotuberculosis; format: functional
[48] = Mycobacterium tuberculosis, H37Rv, read-out: MIC

Sequence of Cytochrome P450 1A2 (P05177 whole entry): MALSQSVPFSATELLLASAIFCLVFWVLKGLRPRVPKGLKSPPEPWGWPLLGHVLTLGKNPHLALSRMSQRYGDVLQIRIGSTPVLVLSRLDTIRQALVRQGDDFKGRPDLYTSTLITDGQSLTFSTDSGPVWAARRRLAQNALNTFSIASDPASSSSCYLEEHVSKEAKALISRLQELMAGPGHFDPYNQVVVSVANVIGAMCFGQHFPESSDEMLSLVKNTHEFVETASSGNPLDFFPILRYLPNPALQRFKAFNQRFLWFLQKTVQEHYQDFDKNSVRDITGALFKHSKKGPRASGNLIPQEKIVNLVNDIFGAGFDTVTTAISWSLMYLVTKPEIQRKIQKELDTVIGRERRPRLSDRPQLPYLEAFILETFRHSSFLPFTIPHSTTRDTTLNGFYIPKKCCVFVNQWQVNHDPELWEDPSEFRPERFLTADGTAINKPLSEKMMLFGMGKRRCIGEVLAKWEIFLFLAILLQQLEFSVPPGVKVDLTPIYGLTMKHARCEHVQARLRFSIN
Sequence of Cytochrome P450 2D6 (P10635 whole entry): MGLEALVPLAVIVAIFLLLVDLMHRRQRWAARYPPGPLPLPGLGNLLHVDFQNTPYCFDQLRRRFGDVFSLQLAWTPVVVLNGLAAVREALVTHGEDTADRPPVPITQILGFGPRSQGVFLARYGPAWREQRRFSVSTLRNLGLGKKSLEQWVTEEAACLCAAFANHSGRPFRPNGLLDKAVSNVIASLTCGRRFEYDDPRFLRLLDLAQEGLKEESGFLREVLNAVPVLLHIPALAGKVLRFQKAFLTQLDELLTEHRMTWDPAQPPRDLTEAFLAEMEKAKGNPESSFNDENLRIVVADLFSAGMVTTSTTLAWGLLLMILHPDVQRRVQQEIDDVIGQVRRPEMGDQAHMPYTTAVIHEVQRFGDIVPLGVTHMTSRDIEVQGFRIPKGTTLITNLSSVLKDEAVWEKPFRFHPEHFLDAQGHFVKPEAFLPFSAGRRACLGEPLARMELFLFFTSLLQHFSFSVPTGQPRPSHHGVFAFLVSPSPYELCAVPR
Sequence of Cytochrome P450 2C9 (P11712 whole entry): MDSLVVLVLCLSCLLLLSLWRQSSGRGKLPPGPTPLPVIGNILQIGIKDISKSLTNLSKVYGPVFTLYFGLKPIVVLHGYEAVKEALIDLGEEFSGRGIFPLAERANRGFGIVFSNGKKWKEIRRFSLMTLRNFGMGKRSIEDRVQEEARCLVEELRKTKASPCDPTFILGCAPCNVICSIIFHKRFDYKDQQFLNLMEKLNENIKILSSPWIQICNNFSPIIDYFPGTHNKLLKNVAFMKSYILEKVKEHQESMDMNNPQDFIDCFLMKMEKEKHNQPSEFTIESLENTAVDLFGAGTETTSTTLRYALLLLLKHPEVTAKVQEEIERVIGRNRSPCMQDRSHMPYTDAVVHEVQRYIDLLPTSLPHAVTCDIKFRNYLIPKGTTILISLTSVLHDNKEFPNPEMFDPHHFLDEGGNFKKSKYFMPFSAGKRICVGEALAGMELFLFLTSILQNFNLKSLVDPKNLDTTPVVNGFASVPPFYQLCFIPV
Sequence of Voltage-gated inwardly rectifying potassium channel KCNH2 (Q12809 whole entry): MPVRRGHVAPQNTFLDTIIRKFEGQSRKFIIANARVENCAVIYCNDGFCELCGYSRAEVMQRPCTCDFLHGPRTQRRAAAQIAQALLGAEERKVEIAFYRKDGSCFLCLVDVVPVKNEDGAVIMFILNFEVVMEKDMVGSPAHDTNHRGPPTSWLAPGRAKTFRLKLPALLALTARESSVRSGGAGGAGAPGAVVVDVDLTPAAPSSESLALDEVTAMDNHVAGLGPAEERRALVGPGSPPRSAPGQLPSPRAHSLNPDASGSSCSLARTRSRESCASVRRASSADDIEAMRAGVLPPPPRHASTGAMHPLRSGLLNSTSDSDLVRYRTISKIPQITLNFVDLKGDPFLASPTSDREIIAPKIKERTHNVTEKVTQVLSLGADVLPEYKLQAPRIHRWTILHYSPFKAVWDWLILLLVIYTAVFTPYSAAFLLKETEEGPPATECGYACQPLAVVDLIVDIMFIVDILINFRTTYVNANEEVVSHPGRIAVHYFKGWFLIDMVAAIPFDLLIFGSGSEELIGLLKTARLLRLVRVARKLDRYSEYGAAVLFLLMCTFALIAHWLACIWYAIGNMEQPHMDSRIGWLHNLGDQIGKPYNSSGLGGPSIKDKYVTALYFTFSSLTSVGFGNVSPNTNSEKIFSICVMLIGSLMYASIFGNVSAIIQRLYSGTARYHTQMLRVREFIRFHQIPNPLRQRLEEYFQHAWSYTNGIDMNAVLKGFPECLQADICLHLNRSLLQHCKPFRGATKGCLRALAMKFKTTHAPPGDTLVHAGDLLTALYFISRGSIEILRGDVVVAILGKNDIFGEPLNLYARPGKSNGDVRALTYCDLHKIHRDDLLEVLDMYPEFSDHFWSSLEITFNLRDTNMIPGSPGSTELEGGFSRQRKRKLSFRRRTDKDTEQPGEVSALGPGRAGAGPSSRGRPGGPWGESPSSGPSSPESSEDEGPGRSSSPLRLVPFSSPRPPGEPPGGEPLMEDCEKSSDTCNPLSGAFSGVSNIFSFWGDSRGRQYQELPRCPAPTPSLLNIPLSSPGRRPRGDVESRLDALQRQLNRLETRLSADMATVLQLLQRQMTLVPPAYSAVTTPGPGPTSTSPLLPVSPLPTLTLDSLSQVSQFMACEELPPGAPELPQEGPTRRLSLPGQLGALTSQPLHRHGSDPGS
Sequence of Cytochrome P450 2C19 (P33261 whole entry): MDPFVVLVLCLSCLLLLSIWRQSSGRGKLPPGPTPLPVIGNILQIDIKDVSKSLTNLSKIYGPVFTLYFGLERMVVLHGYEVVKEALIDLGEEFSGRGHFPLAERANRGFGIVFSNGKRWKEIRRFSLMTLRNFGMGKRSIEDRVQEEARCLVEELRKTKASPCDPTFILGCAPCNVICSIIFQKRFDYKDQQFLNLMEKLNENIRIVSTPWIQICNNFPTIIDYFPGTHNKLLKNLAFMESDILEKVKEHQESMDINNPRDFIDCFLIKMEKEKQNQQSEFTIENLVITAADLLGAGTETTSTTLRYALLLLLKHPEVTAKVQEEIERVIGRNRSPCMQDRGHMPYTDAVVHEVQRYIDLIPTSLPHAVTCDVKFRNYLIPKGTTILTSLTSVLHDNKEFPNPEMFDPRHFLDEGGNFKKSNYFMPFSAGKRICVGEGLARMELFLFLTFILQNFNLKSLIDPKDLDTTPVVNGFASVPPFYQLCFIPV
Sequence of Cytochrome P450 3A4 (P08684 whole entry): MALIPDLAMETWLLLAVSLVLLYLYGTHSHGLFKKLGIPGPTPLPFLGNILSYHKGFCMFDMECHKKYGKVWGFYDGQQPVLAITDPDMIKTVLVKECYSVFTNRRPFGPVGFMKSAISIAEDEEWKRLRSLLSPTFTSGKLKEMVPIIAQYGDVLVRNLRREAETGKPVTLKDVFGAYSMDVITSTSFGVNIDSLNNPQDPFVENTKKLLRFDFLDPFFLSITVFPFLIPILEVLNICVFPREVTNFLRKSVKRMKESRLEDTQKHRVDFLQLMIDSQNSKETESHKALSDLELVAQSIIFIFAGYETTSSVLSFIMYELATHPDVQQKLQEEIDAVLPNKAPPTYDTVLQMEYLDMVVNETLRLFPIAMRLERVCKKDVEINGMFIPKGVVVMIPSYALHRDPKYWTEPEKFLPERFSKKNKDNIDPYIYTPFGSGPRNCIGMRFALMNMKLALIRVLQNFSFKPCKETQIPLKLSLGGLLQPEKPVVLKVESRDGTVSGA

Cc1cc(C(=O)NCCF)c2ncn(Cc3ncnc(OC(F)F)c3C)c2c1
IC50 [1]: 0.016 µM | MIC [2, 48]: < 0.39 µM

COc1cc(C(=O)NCCF)c2ncn(Cc3ncnc(OC)c3C)c2c1
IC50 [1]: 0.005 µM | MIC [2, 48]: < 0.39 µM

Cc1cc(C(=O)NCC(F)F)c2ncn(Cc3ncnc(N(C)C)c3C)c2c1
IC50 [1]: 0.004 µM | MIC [2, 48]: < 0.39 µM

COc1cc(C(=O)NCC(F)F)c2ncn(Cc3ncnc(N(C)C)c3C)c2c1
IC50 [1]: 0.009 µM | MIC [2, 48]: < 0.39 µM

COc1ncnc(Cn2cnc3c(C(=O)NCCF)cccc32)c1C
MIC [3]: > 200 µM | IC50 [4]: > 50 µM | MIC [5]: > 200 µM | fraction unbound [6]: 0.32 | Tmax [7]: 3 h | MIC [8]: > 200 µM | IC50 [1]: 0.034 µM | IC50 [9]: > 50 µM | MIC [10]: > 200 µM | Activity [11]: Non-Toxic | MIC [12]: 0.78 to 1.56 µM (≈ 0.268 to 0.536 µg/mL) | MIC [13]: > 200 µM | logD [14]: 1.9 | AUC(0-inf) [15]: 13.5 µM·h | Cmax [16]: 18.3 µM | half-life [17]: 4.5 h | MIC [18]: > 200 µM | Papp A→B [19]: 370 nm/s | MIC [20]: > 200 µM | MIC [21]: > 200 µM | MIC [22]: > 200 µM | Activity [23]: 1 log10CFU | Cmax [24]: 5.1 µM | Activity [25]: 1 log10CFU | Activity [26]: 1.5 log10CFU | Tmax [27]: 6 to 10 h | MIC [28]: > 200 µM | IC50 [29]: > 50 µM | MIC [30]: > 200 µM | bioavailability [31]: 114% | Papp B→A [32]: 140 nm/s | AUC(0-inf) [33]: 78.6 µM·h | MIC [34]: > 200 µM | clearance [35]: 2.88 L/h/kg | IC50 [36]: > 33 µM | IC50 [37]: > 50 µM | IC50 [38]: > 50 µM | MBC [39]: 1.56 µM (≈ 0.536 µg/mL) | half-life [40]: 5.9 h | solubility [41]: 152 µM (≈ 52.2 µg/mL) | Activity [42]: Non-Toxic | Tmax [43]: 2 h | Activity [44]: Non-Toxic | MIC [2, 48]: 1.56 to 3.12 µM (≈ 0.536 to 1.07 µg/mL) | Activity [45]: >3 log10CFU | MIC [46]: > 200 µM | MIC [47]: > 200 µM

COc1cc(C(=O)NCCF)c2ncn(Cc3ncnc(N(C)C)c3C)c2c1
IC50 [4]: > 50 µM | fraction unbound [6]: 0.31 | IC50 [1]: 0.016 µM | IC50 [9]: > 50 µM | logD [14]: 2 to 2.1 | Papp A→B [19]: 260 nm/s | IC50 [29]: > 50 µM | Papp B→A [32]: 220 nm/s | IC50 [36]: > 33 µM | IC50 [37]: > 50 µM | IC50 [38]: > 50 µM | solubility [41]: > 1000 µM | MIC [2, 48]: < 0.39 µM

Cc1cc(C(=O)NCCF)c2ncn(Cc3ncnc(N(C)C)c3C)c2c1
IC50 [1]: 0.009 µM | MIC [2, 48]: < 0.39 µM

COc1ncnc(Cn2cnc3c(C(=O)NCCF)cc(C)cc32)c1C
IC50 [1]: 0.008 µM | MIC [2, 48]: 0.78 µM (≈ 0.279 µg/mL)

COc1cc(C(=O)NCC(F)F)c2ncn(Cc3ncnc(OC(F)F)c3C)c2c1
IC50 [1]: 0.005 µM | MIC [2, 48]: < 0.39 µM

C[C@H]1COC2(CCN(c3nc(=O)c4cc(C(F)(F)F)cc([N+](=O)[O-])c4s3)CC2)O1 [BTZ-043]
MIC [2, 48]: 0.003 to 0.006 µM (≈ 0.00129 to 0.00259 µg/mL)

NNC(=O)c1ccncc1 [ISONIAZID]
MIC [2, 48]: 0.44 µM (≈ 0.0603 µg/mL)

CO[C@H]1/C=C/O[C@@]2(C)Oc3c(C)c(O)c4c(O)c(c(/C=N/N5CCN(C)CC5)c(O)c4c3C2=O)NC(=O)/C(C)=C\C=C\[C@H](C)[C@H](O)[C@@H](C)[C@@H](O)[C@@H](C)[C@H](OC(C)=O)[C@@H]1C [RIFAMPIN]
MIC [2, 48]: 0.01 µM (≈ 0.00823 µg/mL)

COc1ncnc(Cn2cc(C(=O)NCCO)c3ncc(C)cc32)c1C [TBA-7371]
clearance [35]: 1.62 L/h/kg | MBC [39]: 1.56 µM (≈ 0.554 µg/mL) | MIC [2]: 0.78 µM (≈ 0.277 µg/mL)

From ChEMBL document CHEMBL4359928, “Scaffold Morphing To Identify Novel DprE1 Inhibitors with Antimycobacterial Activity” (ACS Med Chem Lett, 2019)
